Data taken from ChEMBL document CHEMBL1828545, “Synthesis and characterization of novel PUFA esters exhibiting potential anticancer activities: an in vitro study” (Eur J Med Chem, 2011).
The source made the active and inactive calls. The calls are words filed in the database; no cut-off is given here.

Columns and labels:
HepG2 [1] = assay: Cytotoxicity against human HepG2 cells after 94 hrs by MTT assay; format: functional, cell-based; details: HepG2, 94 h
Outline: (§1)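 Cells seeded at 5 x 10^5 cells/200 µl/well in 96-well plates, grown in medium with 5% FCS. After 24 h, compounds added at 0–15 µM, with ethanol as vehicle control. Incubated 94 h, then medium replaced. MTT (5 mg/ml) added for 2-3 h at 37 °C and dissolved in DMSO. A620 read in triplicate wells. IC50 taken from the concentration giving 50% loss of viability.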

MDA-MB-361 [2] = assay: Cytotoxicity against human MDA-MB-361 cells after 94 hrs by MTT assay; format: functional, cell-based; details: MDA-MB-361, 94 h; outline: as §1
SK-MEL-1 = assay: Cytotoxicity against human SK-MEL-1 cells after 94 hrs by MTT assay; format: functional, cell-based; details: for IC50: SK-MEL-1, 94 h; outline: as §1
A549 = assay: Cytotoxicity against human A549 cells after 94 hrs by MTT assay; format: functional, cell-based; details: for IC50: A549, 94 h; outline: as §1
HL-60 = assay: Cytotoxicity against human HL60 cells after 94 hrs by MTT assay; format: functional, cell-based; details: for IC50: HL-60, 94 h; outline: as §1
HepG2 [3] = assay: Modulation of lipid peroxidation in human HepG2 cells assessed as malondialdehyde production after 24 hrs by thiobarbituric acid assay; format: functional, cell-based
Outline: (§2)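 Cells exposed for 24 h to vehicle or to 25, 50 or 100 µM compound. Malondialdehyde measured spectrophotometrically by thiobarbituric acid assay and expressed as nmol MDA per 10^6 cells. Means ± SD of five experiments.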

HepG2 [4] = assay: Induction of apoptosis in human HepG2 cells assessed as upregulation of cytochrome c expression at 15 uM after 24 hrs by Western blotting; format: functional
Outline: (§3)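 Cells (1 × 10^7/well) grown 24 h in serum-free medium at 37 °C, then treated 24 h, with ethanol as control. Harvested by trypsin and lysed in TNN buffer (50 mM Tris-HCl pH 7.4, NP-40, protease inhibitors). Cytosolic fraction taken from a 10,000 g spin. Protein measured by BCA and equal amounts run on 10% SDS-PAGE. Blotted to nitrocellulose, probed with monoclonal antibodies plus a β-actin reprobe, detected by ECL. Densitometry as mean of triplicates.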

HepG2 [5] = assay: Induction of apoptosis in human HepG2 cells assessed as upregulation of caspase 3 expression at 15 uM after 24 hrs by Western blotting; format: functional, cell-based; outline: as §3
HFL1 = assay: Cytotoxicity against human HFL1 cells after 94 hrs by MTT assay; format: cell-based; details: hfl1, 94 h; outline: as §1
MDA-MB-361 [6] = assay: Modulation of lipid peroxidation in human MDA-MB-361 cells assessed as malondialdehyde production assessed per 10^6 cells at 25 to 100 uM after 24 hrs by thiobarbituric acid assay; format: functional; outline: as §2
MDA-MB-361 [7] = assay: Induction of apoptosis in human MDA-MB-361 cells assessed as upregulation of cytochrome c expression at 15 uM after 24 hrs by Western blotting; format: functional; outline: as §3
MDA-MB-361 [8] = assay: Induction of apoptosis in human MDA-MB-361 cells assessed as upregulation of caspase 3 expression at 15 uM after 24 hrs by Western blotting; format: functional; outline: as §3

CCCCC/C=C\C/C=C\C/C=C\C/C=C\CCCC(=O)Oc1c(C(C)C)cccc1C(C)C
IC50 (HepG2 [1]): 3.1 µM
IC50 (MDA-MB-361 [2]): 7.21 µM
growth inhibition (GI) (SK-MEL-1): Active
IC50 (A549): 4.6 µM
IC50 (HL-60): 3.9 µM
Activity (HepG2 [3]): Dose-dependent effect
Activity (HepG2 [4]): 24.2%
Activity (HepG2 [5]): inactive

COc1cccc2c1C(=O)c1c(O)c3c(c(O)c1C2=O)C[C@@](O)(C(=O)CO)C[C@@H]3O[C@H]1C[C@H](N)[C@H](O)[C@H](C)O1 [DOXORUBICIN]
IC50 (HepG2 [1]): 2.17 µM
IC50 (MDA-MB-361 [2]): 2.03 µM
IC50 (SK-MEL-1): 3.09 µM
IC50 (A549): 3.6 µM
IC50 (HL-60): 3.14 µM
Activity (HFL1): Non-toxic

CCCCC/C=C\C/C=C\CCCCCCCC(=O)Oc1c(C(C)C)cccc1C(C)C
IC50 (HepG2 [1]): 3.3 µM
IC50 (MDA-MB-361 [2]): 2.76 µM
IC50 (SK-MEL-1): 4.1 µM
growth inhibition (GI) (A549): Active
growth inhibition (GI) (HL-60): Active
Activity (HFL1): Non-toxic
Activity (MDA-MB-361 [6]): 0.25 nmol
Activity (MDA-MB-361 [7]): 36.6%
Activity (MDA-MB-361 [8]): 33.7%

CCCCC/C=C\C/C=C\C/C=C\C/C=C\CCCC(=O)Oc1ccc(C(C)C)cc1C(C)C
IC50 (HepG2 [1]): 3.7 µM
IC50 (MDA-MB-361 [2]): 7.5 µM
growth inhibition (GI) (SK-MEL-1): Active
IC50 (A549): 5.3 µM
IC50 (HL-60): 4.4 µM
Activity (HFL1): Toxic
Activity (HepG2 [3]): Dose-dependent effect
Activity (HepG2 [4]): 24.7%
Activity (HepG2 [5]): inactive

CCCCC/C=C\C/C=C\CCCCCCCC(=O)Oc1ccc(C(C)C)cc1C(C)C
IC50 (HepG2 [1]): 4.1 µM
IC50 (MDA-MB-361 [2]): 3.2 µM
IC50 (SK-MEL-1): 4.9 µM
growth inhibition (GI) (A549): Active
growth inhibition (GI) (HL-60): Active
Activity (HFL1): Non-toxic
Activity (MDA-MB-361 [6]): 0.25 nmol
Activity (MDA-MB-361 [7]): 35.2%
Activity (MDA-MB-361 [8]): 32.6%
